Results taken from ChEMBL document CHEMBL4406822, “Neuroactive Steroid N-Methyl-d-aspartate Receptor Positive Allosteric Modulators: Synthesis, SAR, and Pharmacological Activity” (J Med Chem, 2019).
The source made the active and inactive calls. The calls are words filed in the database; no cut-off is given here.

What was measured:
[1] = biological target: T1, Glutamate NMDA receptor; GRIN1/GRIN2B (Homo sapiens, UniProt Q05586+Q13224); test: Positive allosteric modulation of recombinant human GluN1/GluN2B receptor stably expressed in HEK293 cells assessed as increase in glycine/L-glutamate-induced channel current at -70 mV holding potential by IonWork […] method; type: cell-based
Method in brief: (§1)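 Stable HEK293 lines expressing GluN1/GluN2A or GluN1/GluN2B, measured by automated whole-cell patch clamp (Ionworks Barracuda). Cells were held at -70 mV and stepped to -45 mV during agonist application (EC20 L-glutamate plus 50 µM glycine). The test article was first pre-applied alone for 5 min, then co-applied with agonist to record potentiation. Concentration-response percent potentiation gave EC50 and Emax.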

[2] = system: Rattus norvegicus; test: Improvement in social recognition in 20 to 21 months old Wistar Han rat model of aged-induced memory deficit assessed as reduction in time spent with familiar juvenile at 10 mg/kg, ip administered 4 hrs prior to training trial and measured after 30 mins; type: functional, organism-based
[3] = Drug uptake in 20 to 21 months old Wistar Han rat model of aged-induced memory deficit brain at 3 mg/kg, ip measured after 4 hrs; type: ADME, organism-based; details: read-out: Drug uptake
[4] = system: Rattus norvegicus; test: Improvement in social recognition in 20 to 21 months old Wistar Han rat model of aged-induced memory deficit assessed as reduction in time spent with familiar juvenile at 1 mg/kg, ip administered 4 hrs prior to training trial and measured after 30 mins; type: functional, organism-based
[5] = Ratio of drug level in Sprague-Dawley rat brain to plasma at 2.5 mg/kg, iv measured after 1 hr; type: ADME, organism-based; details: brain and plasma, read-out: BPR
[6] = Volume of distribution at steady state in rat; type: ADME; details: in vivo, read-out: Vdss
[7] = biological target: T1, Glutamate NMDA receptor; GRIN1/GRIN2B; test: Positive allosteric modulation of recombinant human GluN1/GluN2B receptor stably expressed in HEK293 cells assessed as increase in glycine/L-glutamate-induced channel current at -70 mV holding potential by IonWork whole cell patch clamp method relative to control
[8] = system: Hippocampus; test: Induction of synaptic plasticity in postnatal 120 to 150 day rat brain hippocampal slice assessed as stimulation of theta burst stimulaiton-induced field potential potentiation at 1 uM treated 20 mins prior to theta burst stimulation and measured after 60 mins by electrophysiological method; type: functional, tissue-based
[9] = Drug uptake in 20 to 21 months old Wistar Han rat model of aged-induced memory deficit brain at 10 mg/kg, ip measured after 4 hrs; type: ADME, organism-based; details: read-out: Drug uptake
[10] = Drug uptake in 20 to 21 months old Wistar Han rat model of aged-induced memory deficit brain at 1 mg/kg, ip measured after 4 hrs; type: ADME, organism-based; details: read-out: Drug uptake
[11] = system: Rattus norvegicus; test: Improvement in social recognition in 20 to 21 months old Wistar Han rat model of aged-induced memory deficit assessed as reduction in time spent with familiar juvenile at 3 mg/kg, ip administered 4 hrs prior to training trial and measured after 30 mins; type: functional, organism-based
[12] = Stability in rat liver microsomes; type: ADME, Microsome; details: read-out: Stability
[13] = Clearance in iv dosed rat; type: ADME, organism-based; details: in vivo
[14] = biological target: T2, Glutamate NMDA receptor; GRIN1/GRIN2A (Homo sapiens, UniProt Q05586+Q12879); test: Positive allosteric modulation of recombinant human GluN1/GluN2A receptor stably expressed in HEK293 cells assessed as increase in glycine/L-glutamate-induced channel current at -70 mV holding potential by IonWork […] method relative to control; type: cell-based; method in brief: as §1
[15] = Stability in human liver microsomes; type: ADME, Microsome; details: read-out: Stability
[16] = Oral bioavailability in rat; type: ADME, organism-based; details: in vivo
[17] = biological target: T2, Glutamate NMDA receptor; GRIN1/GRIN2A; test: Positive allosteric modulation of recombinant human GluN1/GluN2A receptor stably expressed in HEK293 cells assessed as increase in glycine/L-glutamate-induced channel current at -70 mV holding potential by IonWork […] method; type: cell-based; method in brief: as §1
[18] = organism: Canis lupus familiaris; test: Positive allosteric modulation of recombinant dog GluN1/GluN2A receptor expressed in Xenopus laevis oocytes assessed as increase in glycine/L-glutamate-induced channel current at -80 mV holding potential by two-electrode voltage clamp method relative to control; type: cell-based
[19] = Half life in rat; type: ADME; details: in vivo
[20] = biological target: T2, Glutamate NMDA receptor; GRIN1/GRIN2A; test: Positive allosteric modulation of recombinant human GluN1/GluN2A receptor expressed in Xenopus laevis oocytes assessed as increase in glycine/L-glutamate-induced channel current at -80 mV holding potential by two-electrode voltage clamp method relative to control; type: cell-based
[21] = biological target: Glutamate NMDA receptor; Grin1/Grin2a (Rattus norvegicus) (UniProt P35439+Q00959); test: Positive allosteric modulation of recombinant rat GluN1/GluN2A receptor expressed in Xenopus laevis oocytes assessed as increase in glycine/L-glutamate-induced channel current at -80 mV holding potential by two-electrode voltage clamp method relative to control; type: cell-based
[22] = Positive allosteric modulation of recombinant dog GluN1/GluN2A receptor expressed in Xenopus laevis oocytes assessed as increase in glycine/L-glutamate-induced channel current at -80 mV holding potential by two-electrode voltage clamp method; type: cell-based; details: Canis lupus familiaris
[23] = biological target: T2, Glutamate NMDA receptor; GRIN1/GRIN2A; test: Positive allosteric modulation of recombinant human GluN1/GluN2A receptor expressed in Xenopus laevis oocytes assessed as increase in glycine/L-glutamate-induced channel current at -80 mV holding potential by two-electrode voltage clamp method; type: cell-based
[24] = biological target: Glutamate NMDA receptor; Grin1/Grin2a (Rattus norvegicus, UniProt P35439+Q00959); test: Positive allosteric modulation of recombinant rat GluN1/GluN2A receptor expressed in Xenopus laevis oocytes assessed as increase in glycine/L-glutamate-induced channel current at -80 mV holding potential by two-electrode voltage clamp method; type: cell-based

Row | Compound | EC50 [1] [nM] | Vd [6] [L/kg] | Emax [7] [%] | microsomal CLint [12] [µL/min/mg] | clearance [13] [mL/min/kg] | Emax [14] [%] | microsomal CLint [15] [µL/min/mg] | bioavailability [16] [%] | EC50 [17] [nM] | other results
1 | C[C@H](CCC(C)(C)O)[C@H]1CC[C@H]2[C@@H]3CC=C4C[C@@](C)(O)CC[C@]4(C)[C@H]3CC[C@]12C | 38 | 0.65 | 92 | 35 | 18.3 | 220 | 13 | 28 | 480 | Activity [2]: Active; concentration at 4 h [3]: 900 nM; Activity [4]: Active; Kp at 1 h [5]: 0.6; Activity [8]: Active; concentration at 4 h [9]: 3700 nM; concentration at 4 h [10]: 400 nM; Activity [11]: inactive
2 | CC(C)[C@@H](O)CC[C@@H](C)[C@H]1CC[C@H]2[C@@H]3CC=C4C[C@@H](O)CC[C@]4(C)[C@H]3CC[C@]12C | 530 | 2.5 | 150 | 52 | 98.3 | 210 | 10 | 9 | 150 | Emax [18]: 130%; half-life [19]: 32.4 min; Emax [20]: 73%; Emax [21]: 180%; EC50 [22]: 650 nM; EC50 [23]: 300 nM; EC50 [24]: 650 nM
